The text below walks through data of ChEMBL document CHEMBL4706770, “SD-91 as A Potent and Selective STAT3 Degrader Capable of Achieving Complete and Long-Lasting Tumor Regression” (ACS Med Chem Lett, 2021).

Calls of active or inactive are those of the source. The rule behind the calls is not given here.

For series [1], the target named is T1, Signal transducer and activator of transcription 6 (Homo sapiens, UniProt P42226).
T1 sequence (P42226 whole entry): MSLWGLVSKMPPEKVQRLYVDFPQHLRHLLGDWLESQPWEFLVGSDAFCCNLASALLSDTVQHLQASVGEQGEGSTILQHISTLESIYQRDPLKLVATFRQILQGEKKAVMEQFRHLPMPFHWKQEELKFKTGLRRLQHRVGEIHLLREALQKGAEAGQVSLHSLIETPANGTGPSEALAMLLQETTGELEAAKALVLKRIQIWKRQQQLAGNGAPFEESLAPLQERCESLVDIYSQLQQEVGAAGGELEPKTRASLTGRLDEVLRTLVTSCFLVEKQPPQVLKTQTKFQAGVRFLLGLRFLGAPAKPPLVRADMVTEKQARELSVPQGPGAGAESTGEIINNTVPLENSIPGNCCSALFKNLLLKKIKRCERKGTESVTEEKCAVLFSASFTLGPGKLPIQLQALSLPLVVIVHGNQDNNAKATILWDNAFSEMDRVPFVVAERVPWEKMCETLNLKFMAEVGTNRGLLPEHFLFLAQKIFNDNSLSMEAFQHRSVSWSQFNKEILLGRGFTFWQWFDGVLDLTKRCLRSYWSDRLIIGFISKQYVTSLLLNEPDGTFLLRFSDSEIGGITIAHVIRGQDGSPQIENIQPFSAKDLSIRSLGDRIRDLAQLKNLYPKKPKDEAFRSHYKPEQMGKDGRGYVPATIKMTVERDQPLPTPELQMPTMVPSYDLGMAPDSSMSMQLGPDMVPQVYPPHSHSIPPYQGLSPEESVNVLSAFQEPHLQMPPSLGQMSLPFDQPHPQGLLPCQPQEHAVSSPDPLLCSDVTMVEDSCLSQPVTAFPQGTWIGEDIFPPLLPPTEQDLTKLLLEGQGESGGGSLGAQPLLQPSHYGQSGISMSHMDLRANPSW
The experiment in a line: Binding affinity to human recombinant STAT6 assessed as dissociation constant incubated for 15 mins by biolayer interferometry. The gist of the method: (§1)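 Biolayer interferometry with recombinant human STAT1, STAT2, STAT3, STAT4, STAT5A, STAT5B or STAT6 proteins containing their SH2 domain. Compound run in 2× serial dilutions from 200 nM. Kd taken from steady-state fitting of equilibrium responses against concentration using a 1:1 binding model.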
Background: In BLI a coated tip is dipped into the sample, and binding shifts an interference pattern.

Series [2] is described as follows: Toxicity in SCID mouse xenografted with human MOLM16 cells assessed as toxic effects at 25 to 50 mg/kg, iv for 65 days. The series is classed as organism-based. To be noted: in vivo, 1560 h, dose 25-50 mg/kg, time 65 day. The gist of the method:
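SCID mice bearing MOLM-16 xenografts dosed intravenously at 25 or 50 mg/kg on a weekly schedule; vehicle 10% PEG400/90% PBS; body weight and tumor volume measured every 2 days; signs of toxicity monitored during and after treatment.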
Background: Xenograft models place foreign cells or tissue in a host animal.

Series [3] concerns Mus musculus. The experiment in a line: In vivo induction of STAT3 degradation in SCID mouse xenografted with human MOLM16 cells assessed as reduction in STAT3 in tumor tissue at 50 mg/kg, iv measured after 24 hrs by immunoblotting analysis. The series is classed as functional, organism-based. The gist of the method: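 SCID mice bearing MOLM-16 tumors given a single iv dose of 50 mg/kg or dosing vehicle. Tumor lysates immunoblotted for STAT3, STAT1 and STAT6 at time points from 1 h to at least 24 h.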

The target of series [4] is T2, Signal transducer and activator of transcription 1-alpha/beta (Homo sapiens, UniProt P42224).
T2 sequence (P42224 whole entry): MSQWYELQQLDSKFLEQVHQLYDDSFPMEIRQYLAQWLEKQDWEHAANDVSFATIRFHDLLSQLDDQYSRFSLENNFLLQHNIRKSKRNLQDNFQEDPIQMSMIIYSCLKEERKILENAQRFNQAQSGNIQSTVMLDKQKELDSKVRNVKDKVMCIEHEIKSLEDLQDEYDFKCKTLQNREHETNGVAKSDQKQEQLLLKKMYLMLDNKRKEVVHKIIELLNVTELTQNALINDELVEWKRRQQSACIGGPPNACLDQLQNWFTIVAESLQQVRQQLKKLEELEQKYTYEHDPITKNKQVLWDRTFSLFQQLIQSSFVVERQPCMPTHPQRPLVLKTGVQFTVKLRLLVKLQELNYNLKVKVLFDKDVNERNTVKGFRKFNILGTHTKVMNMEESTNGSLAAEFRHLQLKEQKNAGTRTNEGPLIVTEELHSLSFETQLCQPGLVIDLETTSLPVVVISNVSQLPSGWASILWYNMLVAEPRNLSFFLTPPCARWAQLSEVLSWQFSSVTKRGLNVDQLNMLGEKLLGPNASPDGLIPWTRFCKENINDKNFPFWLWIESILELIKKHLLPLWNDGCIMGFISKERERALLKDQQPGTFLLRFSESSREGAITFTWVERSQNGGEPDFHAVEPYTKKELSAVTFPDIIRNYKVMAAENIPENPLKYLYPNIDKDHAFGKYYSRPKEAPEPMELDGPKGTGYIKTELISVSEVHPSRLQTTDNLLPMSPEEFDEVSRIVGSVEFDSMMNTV
The experiment in a line: Binding affinity to human recombinant STAT1 assessed as dissociation constant incubated for 15 mins by biolayer interferometry. In a few lines: as §1

Series [5] is described as follows: Stability of the compound in PEG400/phosphate buffer saline measured upto 100 hrs by LC/MS/MS analysis. Type of series: physicochemical. In a few lines: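 Compound incubated at room temperature in dosing vehicle (10% PEG400/90% phosphate buffered saline); percentages of parent and conversion products determined at time points up to 96 h.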
Series [6] is described as follows: Drug uptake in SCID mouse xenografted with human MOLM16 cells assessed as (2-(((5S,8S,10aR)-8-(((S)-5-amino-1-(benzhydrylamino)-1,5-dioxopentan-2-yl)carbamoyl)-3-(8-(2-(2,6-dioxopiperidin-3-yl)-1-oxoisoindolin-4-yl)oct-7-yno yl)-6-oxodecahydropyrrolo[1,2-a][1,5]diazocin-5-yl)carbamoyl)-1H-indole-5-carbonyl)phosphonic acid level in plasma at 50 mg/kg, iv measured after 1 hrs by LC-MS/MS. The series is classed as ADME, organism-based. The conditions noted are these: in vivo. In a few lines:
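SCID mice bearing MOLM-16 xenografts given a single iv dose of 50 mg/kg. Concentrations of parent and hydrolysis product measured in plasma (ng/mL) and tumor tissue (ng/g) at 1, 6 and 24 h.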

A short description of series [7]: Drug metabolism in complete cell culture medium assessed as (2-(((5S,8S,10aR)-8-(((S)-5-amino-1-(benzhydrylamino)-1,5-dioxopentan-2-yl)carbamoyl)-3-(8-(2-(2,6-dioxopiperidin-3-yl)-1-oxoisoindolin-4-yl)oct-7-ynoyl)-6-oxodecahydropyrrolo[1,2-a][1,5]diazocin-5-yl)carbamoyl)-1H-indole-5-carbonyl)phosphonic acid after 24 hrs by LC/MS/MS analysis. In a few lines: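 Parent compound incubated in the cell culture medium used for the cellular assays, with or without cells, at 37 °C. Percentages of the hydrolysis product and the glutarimide ring-opened product measured at time points up to 96 h.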

In the case of `NC(=O)CC[C@H](NC(=O)[C@@H]1CC[C@@H]2CCN(C(=O)CCCCCC#Cc3cccc4c3CN(C3CCC(=O)NC3=O)C4=O)C[C@H](NC(=O)c3cc4cc(C(=O)P(=O)(O)O)ccc4[nH]3)C(=O)N21)C(=O)NC(c1ccccc1)c1ccccc1` (some centres not stated), the dissociation constant (Kd) in series [1] and in series [4] was over 10 nM in each case. Further, the Activity entry in series [2] was “Non-Toxic”. Moreover, in series [3], the outcome was Active. In addition, in series [5], the Stabilty entry was “Stable”.

With `NC(=O)CC[C@H](NC(=O)[C@@H]1CC[C@@H]2CCN(C(=O)CCCCCC#Cc3cccc4c3CN(C3CCC(=O)NC3=O)C4=O)C[C@H](NC(=O)c3cc4cc(C(F)(F)P(=O)(O)O)ccc4[nH]3)C(=O)N21)C(=O)NC(c1ccccc1)c1ccccc1` (some centres not stated), the Drug uptake in series [6] stood at 48476 ng/mL. The Drug metabolism in series [7] stood at 90%.
